Laboratory results as given in ChEMBL document CHEMBL1153104, “Synthesis and structural optimization of multiple H-bonding region of diarylalkyl (thio)amides as novel TRPV1 antagonists” (Bioorg Med Chem, 2009).

These compounds were tested against Transient receptor potential cation channel subfamily V member 1 (Rattus norvegicus, UniProt O35433) (assay: Antagonist activity at TRPV1 in Sprague-Dawley rat DRG neurons assessed as inhibition of capsaicin-induced [45]Ca2+ uptake).
Sequence of Transient receptor potential cation channel subfamily V member 1 (O35433 whole entry): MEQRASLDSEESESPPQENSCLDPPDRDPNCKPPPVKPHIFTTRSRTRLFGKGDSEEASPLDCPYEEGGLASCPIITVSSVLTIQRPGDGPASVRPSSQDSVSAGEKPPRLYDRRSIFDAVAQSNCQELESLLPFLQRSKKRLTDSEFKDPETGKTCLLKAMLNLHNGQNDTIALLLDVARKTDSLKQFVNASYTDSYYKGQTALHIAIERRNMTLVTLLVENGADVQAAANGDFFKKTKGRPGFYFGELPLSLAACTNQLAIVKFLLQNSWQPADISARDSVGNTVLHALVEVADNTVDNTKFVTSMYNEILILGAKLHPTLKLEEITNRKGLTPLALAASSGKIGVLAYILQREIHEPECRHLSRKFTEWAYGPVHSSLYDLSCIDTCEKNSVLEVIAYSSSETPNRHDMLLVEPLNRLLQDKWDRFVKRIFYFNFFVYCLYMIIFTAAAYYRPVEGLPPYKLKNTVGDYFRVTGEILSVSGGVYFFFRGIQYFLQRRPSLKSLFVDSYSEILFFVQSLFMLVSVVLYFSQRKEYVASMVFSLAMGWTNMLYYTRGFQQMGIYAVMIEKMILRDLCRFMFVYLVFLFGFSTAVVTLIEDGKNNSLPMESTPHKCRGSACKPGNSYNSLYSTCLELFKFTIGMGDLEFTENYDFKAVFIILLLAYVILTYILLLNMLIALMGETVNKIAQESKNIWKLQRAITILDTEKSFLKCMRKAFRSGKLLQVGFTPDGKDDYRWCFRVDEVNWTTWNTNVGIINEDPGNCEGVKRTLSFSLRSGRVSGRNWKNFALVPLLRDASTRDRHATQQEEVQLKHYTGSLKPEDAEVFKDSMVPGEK
Assay type: functional
Method in brief: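 Neonatal rat DRG neurons from all spinal levels were dissociated with collagenase/trypsin, then grown 3 days on poly-D-ornithine (1500–1700 neurons/well) in DME/F12 with 10% horse serum and C6-conditioned medium, with cytosine arabinoside for the first 2 days. Cells were exposed to ⁴⁵Ca²⁺, 0.5 capsaicin and compound for 10 min at room temperature, lysed in 0.3% SDS, and scintillation-counted. IC50 = 50% reduction of capsaicin response.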
For CC(C)(C)c1ccc(CCC(=S)NCc2ccc(NS(C)(=O)=O)c(C#N)c2)cc1, the IC50 was 55 nM.
For CC(C)(C)c1ccc(CCC(=S)NCc2ccc(NS(C)(=O)=O)cc2C(F)(F)F)cc1, the IC50 was 2400 nM.
With CC(C)(C)c1ccc(CCC(=S)NCc2ccc(NS(C)(=O)=O)c(Cl)c2)cc1 the IC50 was 96 nM.
CC(C)(C)c1ccc(CCC(=O)NCc2cc(F)c(NS(C)(=O)=O)c(C3CC3)c2)cc1 showed an IC50 of 360 nM.
With CC(C)(C)c1ccc(CCC(=S)NCc2ccc(NS(C)(=O)=O)c([N+](=O)[O-])c2)cc1 the IC50 was 72 nM.
Compound CC(C)(C)c1ccc(CCC(=S)NCc2ccc(NS(C)(=O)=O)c(C(F)(F)F)c2)cc1 has an IC50 of 940 nM.
For Cc1cc(CNC(=S)CCc2ccc(C(C)(C)C)cc2)ccc1NS(C)(=O)=O, the IC50 was 60 nM.
Work on CC(C)(C)c1ccc(CCC(=S)NCc2ccc(NS(C)(=O)=O)c(C(=O)O)c2)cc1 yielded an IC50 of 22600 nM.
With CC(C)(C)c1ccc(CCC(=S)NCc2ccc(NS(C)(=O)=O)cc2Cl)cc1 the IC50 was 3500 nM.
Cc1cc(CNC(=O)CCc2ccc(C(C)(C)C)cc2)cc(Cl)c1NS(C)(=O)=O gave an IC50 of 100 nM.
CC(C)(C)c1ccc(CCC(=S)NCc2ccc(NS(C)(=O)=O)c(I)c2)cc1 gave an IC50 of 300 nM.
CC(=O)c1cc(CNC(=S)CCc2ccc(C(C)(C)C)cc2)ccc1NS(C)(=O)=O showed an IC50 of 1000 nM.
In the case of Cc1cc(CNC(=S)CCc2ccc(C(C)(C)C)cc2)cc(C)c1NS(C)(=O)=O, the IC50 is reported as 2900 nM.
CC(C)(C)c1ccc(CCC(=S)NCc2ccc(NS(C)(=O)=O)c(F)c2)cc1 was tested, and the IC50 was 40 nM.
With CC(C)(C)c1ccc(CCC(=S)NCc2cc(F)c(NS(C)(=O)=O)c(C3CC3)c2)cc1 the IC50 was 270 nM.
CC(C)(C)c1ccc(CCC(=S)NCc2cc(F)c(NS(C)(=O)=O)c(C#N)c2)cc1 showed an IC50 of 28 nM.
In the case of C#Cc1cc(CNC(=S)CCc2ccc(C(C)(C)C)cc2)cc(F)c1NS(C)(=O)=O, the IC50 is reported as 75 nM.
Work on C=Cc1cc(CNC(=S)CCc2ccc(C(C)(C)C)cc2)ccc1NS(C)(=O)=O yielded an IC50 of 61 nM.
With Cc1cc(CNC(=O)CCc2ccc(C(C)(C)C)cc2)cc(C)c1NS(C)(=O)=O the IC50 was 620 nM.
With C=Cc1cc(CNC(=S)CCc2ccc(C(C)(C)C)cc2)cc(F)c1NS(C)(=O)=O the IC50 was 32 nM.
Work on COC(=O)c1cc(CNC(=S)CCc2ccc(C(C)(C)C)cc2)ccc1NS(C)(=O)=O yielded an IC50 of 3700 nM.
Compound Cc1cc(CNC(=S)CCc2ccc(C(C)(C)C)cc2)cc(Cl)c1NS(C)(=O)=O has an IC50 of 80 nM.
Work on CCc1cc(CNC(=S)CCc2ccc(C(C)(C)C)cc2)ccc1NS(C)(=O)=O yielded an IC50 of 240 nM.
